# Source: ChEMBL document CHEMBL4513216, “Probing the Open Global Health Chemical Diversity Library for Multistage-Active Starting Points for Next-Generation Antimalarials” (ACS Infect Dis, 2020)
# Test: Toxicity liver stage against HepG2, at 10uM
# Type: cell-based
# Design: test concentration 10 uM, cell line HepG2-A16-CD81EGFP
# Conditions: human, HepG2-A16-CD81EGFP cells; read-out: INHIBITION
# Method in brief: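 Uninfected HepG2-A16-CD81EGFP cells, 3 × 10^3 per well, 1536-well, plated on prespotted compound at 10 μM final, parasite-free screening media added to match infected plates; puromycin 10 μM positive, DMSO 0.5% negative; run in parallel with 48 h PbLuc assay at 37 °C, 5% CO2; viability by CellTiter-Glo luminescence, normalized to controls.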
row,SMILES,cytotoxicity at 10 µM [%]
1,Cc1c(C(=O)O)sc2nc(C(F)(F)F)ccc12,1.5
2,CN1CCOC[C@H]1c1nc(-c2ccc(F)cc2F)c[nH]1,-5.66
3,COCCNC(=O)c1cccnc1Oc1ccc(Cl)cc1,6.99
4,CSCC[C@H](NC(=O)Cn1ccc2c(Br)cccc21)C(=O)O,-2.94
5,Cc1cc(C(=O)N2CC[C@@H]3CN(C)S(=O)(=O)[C@@H]3CC2)no1,-7.55
6,CCC(=O)N1CCC2(CC1)CC(CC(=O)NC1CC1)c1ccccc1O2 (centres undefined),2.64
7,O=C1COC2(CCN(Cc3ccco3)CC2)CN1Cc1cccnc1,-4.25
8,Cc1ccc(CN2CC[C@H]3C(=O)N(c4cccnc4)CCO[C@H]3C2)o1,7.8
9,CCS(=O)(=O)N1C[C@H]2CN(Cc3ccc(OC)cc3)C(=O)[C@H]2C1,-1.34
10,CC(C)Nc1ncnc2c1CCN(C(=O)[C@H]1CCCO1)CC2,-0.685
11,O=C(Nc1ccccc1)N1CCC2(CC(=O)N(c3ccsc3)C2)C1 (centres undefined),2.58
12,Cc1ccoc1C(=O)N1CCO[C@H]2[C@H](OCc3ccncc3)CC[C@@H]21,9.06
13,Cc1cccc(-c2cc(C(=O)O)sn2)c1,-0.475
14,CS(=O)(=O)N1CCC(Oc2cnccn2)CC1,0.097
15,Cn1cc(C2CC(=O)NC23CCN(c2ncc(F)cn2)CC3)cn1 (centres undefined),-5.39
16,CCn1nnc2c1C(COC)CN(C(=O)COc1ccccc1)C2 (centres undefined),-17.1
17,COc1cccc(Cn2cc(N3C(=O)[C@H]4CCCC[C@H]4C3=O)cn2)c1,-11.9
18,CCn1nc(C)c(NC(=O)c2cc(NC(=O)C(C)C)n(C)n2)c1C,0.568
19,Cc1nc(C(Cc2ccsc2)NC(=O)CCN2CCOCC2)sc1C (centres undefined),7.04
20,O=C(Cc1ccccc1)N1CCC(c2nnc(-c3ccccn3)o2)CC1,2.83
21,CNc1cncc(C2CCCN2C(=O)CCn2ccnc2)n1 (centres undefined),3.91
22,COc1ccccc1CC(=O)N1CCN(Cc2ccco2)C[C@@H]1C,2.08

row,SMILES,cytotoxicity at 10 µM [%]
1,COCC(=O)N1CC(c2ccnc(Nc3cc(C(F)(F)F)ccn3)n2)C1,11.2
2,Cc1noc(C)c1-c1cccc(CC2CCN(C(=O)c3cscn3)C2)n1 (centres undefined),-6.66
3,O=C(c1ccccn1)N1CCC(Cc2cnc3[nH]ccc3c2)CC1,-7.75
4,Cn1cc(C(=O)N2CCCC(Cc3cnccn3)C2)cn1 (centres undefined),-8.16
5,CCOc1ccc(N(CCC#N)C(=O)c2ccnc(SC)c2)cc1,-2.6
6,Cc1cccc(C(=O)NCCS(=O)(=O)Cc2ccccc2)c1,-7.43
7,O=C(c1cc(C2CCCC2)no1)N1CCCCC1,-3.05
8,CN1CCOC(CNCc2cnc(C(C)(C)C)s2)C1 (centres undefined),-2.87
9,Cc1nc(NS(=O)(=O)c2cc(Br)ccc2C)no1,1.68
10,CN(Cc1csc2ccccc12)C(=O)NC1CCS(=O)(=O)C1 (centres undefined),-42.1
11,N#Cc1ccc(CN2CCC(CN3CCOCC3)C2)cc1 (centres undefined),-7.01
12,N#CC1(NC(=O)c2c(F)ccc(OC(F)F)c2F)CCOCC1,-8.29
13,Cc1ccc(C(=O)NCC(O)CN2CCCC2=O)cc1Cl (centres undefined),-8.69
14,Cc1cc(C)n(CC2CCN(CC(O)Cn3cccn3)CC2)n1 (centres undefined),-5.58
15,COCCC1(CNC(=O)Nc2ccc(-n3ccnn3)cc2)CCC1,-0.677
16,O=C(NCCCN1CCOCC1)C(OC1CCCC1)c1ccccc1 (centres undefined),-5.95
17,Cc1nc(S(=O)(=O)NCCC(=O)NCc2ccsc2)cn1C,3.68
18,CC(C)(C)[S+]([O-])CCNC(=O)c1csc(NC2CC2)n1 (centres undefined),13.4
19,O=C(NCCNC(=O)c1ccc(Cl)cc1)NCCn1cccc1,5.95
20,CCN(CC(=O)NC)C(=O)c1cc(-c2cccc(Cl)c2)no1,8.5
21,CC1CN(C(=O)c2ccc(=O)n(C)c2)c2ccccc2NC1=O (centres undefined),-2.09
22,O=C(CNc1cc2c(cc1Br)OCCO2)NC1CCS(=O)(=O)C1 (centres undefined),6.43

row,SMILES,cytotoxicity at 10 µM [%]
1,COCCN(Cc1ccco1)Cc1nc(-c2ccccc2C)no1,6.72
2,CS(=O)(=O)N(Cc1ccon1)c1cccc(Br)c1,7.57
3,CC(=O)NCCc1ccc(S(=O)(=O)Nc2cc(F)ccc2C)s1,-13.6
4,COc1ccccc1NC(=O)NCCCC(=O)Nc1cn[nH]c1,-9.55
5,Cc1cncc(NC(=O)c2ccc(CN3CCC(CO)CC3)cc2)c1,19
6,Cc1[nH]ncc1C(=O)N(CC(C)C)CC(O)c1ccc(F)cc1 (centres undefined),-1.61
7,Cc1nc(S(=O)(=O)N2CCSC3(CCCCC3)C2)cn1C,-9.2
8,COC(C)(C)c1noc(C2(C#N)CCCC2)n1,-5.11
9,CCCNC(=O)NC(=O)CNc1c(F)cccc1N1CCCC1,0.266
10,COc1ncccc1C(=O)N1CCn2c(COCC3CC3)cnc2C1C (centres undefined),-1.03
11,Cc1ccc2c(c1)[C@@H](CC(=O)N1CCN(C)CC1)CCO2,-11.1
12,CN1CCN(C(=O)N2CC[C@@](O)(c3ccccc3)[C@H]3CCCC[C@@H]32)CC1,-9.67
13,CC(C)N(CCO)C(=O)C1CCC(=O)N(Cc2ccc(Cl)cc2)C1 (centres undefined),-4.9
14,NCCO[C@H]1C[C@@H](O)C12CCN(C(=O)COc1cccc(Cl)c1)CC2,-4.32
15,CCN1CCC(c2nnc(CN3CCCC3)n2C2CC2)CC1,-7.3
16,COc1ccc2c(c1)OCC(CNC(=O)c1cc(C(C)C)on1)C2 (centres undefined),0.0723
17,CCC(=O)N1CCc2[nH]cnc2C12CCN(CC1CCOC1)CC2 (centres undefined),-0.264
18,Cc1nc(N(C)C)nc(N2CCC3(CC2)CNC(=O)O3)c1C,14.9
19,CN(C)Cc1nnc(C2CCN(c3ncccn3)CC2)n1C1CC1,-1.26
20,CCn1c(N)nc2cc(C(=O)NCCc3nnc(C)s3)cnc21,-2.46
21,Cc1ccc2cc(C3(O)CCN(C)CC3)ccc2n1,-0.432
22,O=C(c1ncccc1O)N1CCc2c(nc(-c3ccncc3)[nH]c2=O)C1,-0.918

row,SMILES,cytotoxicity at 10 µM [%]
1,CN(CC(=O)N1CCOCC(CO)C1)Cc1ccc(F)cc1 (centres undefined),-2.82
2,CC(C)N(C)S(=O)(=O)c1ccc2c(c1)CCN(C(=O)c1ccccn1)C2,10.3
3,COc1ccc(OCc2cc(C(=O)N3CC=CC3)n[nH]2)c(Cl)c1,7.26
4,Cc1nnc2sc(-c3cc(C(C)C)n[nH]3)nn12,-7.88
5,CCC(=O)N1CCN(c2cc(-n3cnc(C)c3C)nc(C)n2)CC1,-4.56
6,CN(Cc1ccc2nsnc2c1)C(=O)CCc1cc2n(n1)CCCNC2,-4.62
7,O=C(Cc1cnccn1)N1CCC(c2nccn2CC2CC2)CC1,-7.54
8,O=C(O)C1(O)CCN(c2ccc3cccc(Cl)c3n2)CC1,4.57
9,COCCN(C)C[C@@H]1CN(C(=O)c2c(C)cccc2OC)C[C@@H]1CO,-4.26
10,O=C(c1cccnc1N1CCCCC1)N1CCCC(n2cccn2)C1 (centres undefined),-0.438
11,CC(NC(=O)Cc1cccs1)c1nnc2n1CCC2 (centres undefined),-7.56
12,Cn1cnc(S(=O)(=O)NCCCN2CCCCCC2=O)c1Cl,-15.6
13,COc1ncccc1CNC(=O)c1cnccn1,-8.77
14,CC(C)c1ccc(OCCNC(=O)N2CCS(=O)(=O)CC2)cc1,-5.54
15,CCOc1ccccc1CNC(=O)N1CCC(Cc2cnn(C)c2)C1 (centres undefined),-7.3
16,CC(C)(C)NC(=O)CCOc1cccc(F)c1,-4.95
17,CSC(C)C(=O)NCc1ccnc(N2CCN(C)CC2)c1 (centres undefined),-15.3
18,CC(C)c1nc2c(n1C)CCN(CC(=O)Nc1nncs1)C2,-10.1
19,CC(C)c1nnc2n1CCN(C(=O)c1ccc3c(c1)CCC3)C2,-10.7
20,CN(C)c1ccc(CNC(=O)NCCc2cccs2)cn1,-2.8
21,COc1ccccc1NC(=O)NCCCn1nc2ccccn2c1=O,-18
22,Cc1cc(C2CCCN2Cc2nc3ccccc3o2)on1 (centres undefined),-17

row,SMILES,cytotoxicity at 10 µM [%]
1,O=C1COc2ccc(C(=O)N3CCCC(n4ccnc4)C3)cc2N1 (centres undefined),-13.5
2,Cc1cn2nc(N3CCCC3Cn3cccn3)sc2n1 (centres undefined),-18.1
3,Cc1ccc(N2CCCC(NCc3ccc(Cl)o3)C2)nn1 (centres undefined),-6.83
4,CN(Cc1ccc(-n2ccnc2)cc1)CC1CCCN1c1cccnn1 (centres undefined),-6.21
5,Cc1nc2c(c(C)c1CC(=O)NCc1ccc(F)cc1)c(=O)[nH]n2C,-15.9
6,CC(=O)N(Cc1ncc(C)o1)C1CCN(Cc2csc(C)n2)C1 (centres undefined),-15.8
7,CC(C)c1nccn1C1CCCN(C(=O)c2ccsc2)C1 (centres undefined),-5.2
8,CC(C)c1nnc2n1CCN(C(=O)c1ccc(Cn3cccc3)cc1)C2,-4.28
9,Cc1cc(C)n(C2CCCN(C(=O)c3ccn(C)c(=O)c3)C2)n1 (centres undefined),-5.72
10,O=C(Cc1ccc2c(c1)OCO2)N1CCN(c2cnccn2)CC1,-5.51
11,Cn1ccnc1CNC(=O)c1ccnc(C2CCNCC2)c1,5.8
12,CN(C)c1ncc(-c2cncn2CCc2ccc3c(c2)OCCO3)cn1,-1.04
13,Cc1c[nH]nc1C1CCCN1Cc1ncc[nH]1 (centres undefined),4.99
14,CCn1ncc2c1CN(C(=O)c1cc(C)oc1C)CC2COC (centres undefined),13
15,COc1ccc(C[C@H]2CN(C(=O)c3ccc(C)nc3)CC[C@@H]2OC)cc1,4.76
16,Cc1ccc(CN2C[C@H](C(=O)N3CCCCO3)[C@@H]3CCO[C@@H]3C2)o1,9.46
17,Cc1nc(CN2C[C@@H]3CN(c4ncccn4)C[C@@H]3C2=O)cs1,5.16
18,CN1CC(=O)N(c2ccsc2)CC12CCN(S(C)(=O)=O)C2 (centres undefined),-26.1
19,CCc1ccc(CN2C[C@@H]3COC[C@H](NS(C)(=O)=O)[C@@H]3C2)o1,-2.01
20,Cc1noc(C)c1CN1C[C@H](OCC2CCN(C)CC2)[C@H]2COC[C@H]21,-4.49
21,N#Cc1ccccc1CN1C[C@@H]2CC[C@H]1CN(C(=O)c1cccnc1)C2,-0.849
